# DNMT1 block – blocks human DNA methyltransferase DNMT1; P26358; DNMT1 molecular beacon, Hinp1I cleavage, fluorescence; inhibition (reported as % activation of signal), % at 10 µM; actives 0.83% (n = 360,000); in the data active = inhibition above about 50%
# HKDC1 inhibitor – HKDC1 (human) hexokinase inhibition; recombinant HKDC1, G6PDH/diaphorase resazurin coupled fluorescence; inhibition, % at 20 µM; actives 0.16% (n = 340,000); AID 493160;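 active = inhibition above about 35% when tested at 20 µM, limit read from the data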
#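 Test system: recombinant HKDC1 (HK5) hexokinase enzyme, produced in-house / Doses: 20 µM test compound, 1% DMSO / Timing: 90 min, room temperature / Detection: G6PDH/diaphorase-coupled fluorescence, 1 mM NADP, 100 µM resazurin, 525/613 nm / Control set: DMSO wells with and without enzyme mix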
# STEP block – STEP (human) phosphatase inhibition. AID 588621. recombinant STEP, OMFP fluorogenic substrate, fluorescence. inhibition, % at 20 µM. P54829. actives 0.25% (n = 360,000);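 active = inhibition at 20 µM, scaled per plate between control wells, above about 37%, limit read from the data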
#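 Material: STEP (striatal-enriched tyrosine phosphatase) enzyme, cell-free | Medium: 50 mM Bis-Tris pH 6.0 with 2.5 mM DTT and 0.005% Tween 20 | Read-out: Percent inhibition scaled to no-enzyme and uninhibited-enzyme controls, plate-pattern corrected | Signal: Fluorescence read at 480 nm ex / 540 nm em | Times: 20 min reaction, room temperature, in the dark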
# Scp-1 inhibitor – Scp-1 (human) phosphatase inhibition; Recombinant Scp1, phosphopeptide, malachite green phosphate absorbance; inhibition, % at 20 µM; actives 0.88% (n = 340,000);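 active = inhibition above about 50% at 20 µM, limit read from the data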
#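 System: SCP-1 catalytic domain; Reagent: Phospho 17-mer peptide substrate; Doses: one concentration, 20 µM, with 1.0% DMSO; Incubation: 45 min room-temperature reaction, 5 min colour, 30 min stabiliser; Signal: Phosphate-binding colour reagent, absorbance read at 630 nm.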
# LMPTP inh – LMPTP (human) inhibition | P24666 | recombinant LMPTP-A, OMFP fluorogenic substrate, fluorescence intensity | inhibition, % at 20 µM | actives 0.22% (n = 360,000) | AID 651560;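 active = compounds that cut the enzyme signal by at least half of the control window in the single-dose screen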
#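 test system = LMPTP-A | amount = 0.625 nM LMPTP-A final | reagent = fluorogenic phosphatase substrate OMFP at 400 µM final | incubation = 50 min at room temperature | benchmarks = no-enzyme low control, uninhibited high control | medium = Bis-Tris pH 6.0, DTT, detergent | signal = fluorescence intensity of OMFP turnover product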
# SUMO1-SIM PPI – SUMO1-SIM interaction modulation; SUMO1 binding to a labelled peptide, TR-FRET, 1 h; P63165; inhibition, % at 20 µM; actives 0.33% (n = 360,000); in the data active = inhibition above about 37%
# DNMT1 inh conf – confirmation of human DNMT1 inhibitors | shares compounds with DNMT1 block | DNMT1 molecular beacon HinP1I cleavage, fluorescence | inhibition, % at 10 µM | actives 8% (n = 2,300) | AID 602385;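 active = average inhibition of at least 30% in the single-concentration confirmation test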
# DNMT1 interf – shows spectral interference in the DNMT1 beacon assay; shares compounds with DNMT1 block; DNMT1 molecular beacon spectral interference counterscreen, fluorescence 485/520; activation (fluorescence interference), % at 10 µM; actives 1% (n = 2,300); AID 602387;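 active = activation of at least 30% at 10 µM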;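 also: DNMT1 catalytic domain with a HinP1I cleavage step and a FAM/dabcyl DNA beacon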
# Hits are given with their value; n = inactive; x = no result given. A selection: hits, their analogues and other compounds. The true share with any hit is near 1.8%.
SMILES,DNMT1 block,HKDC1 inhibitor,STEP block,Scp-1 inhibitor,LMPTP inh,SUMO1-SIM PPI,DNMT1 inh conf,DNMT1 interf
COCCCn1c(C(=O)Nc2ccc3c(c2)OCO3)cc2c(=O)n3cccc(C)c3nc21,83,x,n,x,n,n,n,n
O=C(CSc1nnc(-c2ccc(OC(F)F)cc2)o1)NC(=O)NCc1ccco1,82.7,n,n,n,n,n,n,n
O=C(N/N=C/c1ccccc1)c1cc(=O)[nH]c2ccccc12,61,n,n,n,n,n,n,n
CC(C)C[C@H]1CN([C@@H](Cc2ccccc2)CN2CCC[C@H]2CN2C(=O)C(=O)NC[C@@H]2Cc2ccccc2)C(=O)C(=O)N1CCc1ccccc1,x,x,x,x,n,n,x,x
COc1ccc(C2c3ccc4ccccc4c3Oc3ncn(CCN(C)C)c(=N)c32)cc1 (centres undefined),n,n,n,n,n,n,x,x
COc1c(N2CCN[C@H](C)C2)c(F)cc2c(=O)c(C(=O)O)cn(C3CC3)c12,x,n,x,n,x,x,x,x
O=c1c(-c2c(O)cc(O)c3c(=O)cc(-c4ccc(O)cc4)oc23)c(-c2ccc(O)cc2)oc2cc(O)cc(O)c12,93,n,n,53,n,50,n,n
COCCN(C(=O)c1cc2c(s1)CCCCC2)c1c(N)n(CC(C)C)c(=O)[nH]c1=O,n,n,n,n,n,n,x,x
Nc1ccc2c(c1)[nH]c(=O)c1ccccc12,80.0,n,n,n,n,n,n,n
CC1CC2c3cccc(C(=O)O)c3C(=O)N2c2ccc(Cl)cc21 (centres undefined),n,n,n,n,n,n,x,x
CC(=O)Nc1ncc2c(n1)CC(c1ccco1)CC2=O (centres undefined),n,n,n,n,n,n,x,x
CCOC(=O)c1ccc(CNS(=O)(=O)c2c(C)ccc3nsnc23)o1,69,n,n,n,n,n,n,n
CCCCNc1ccc(C(CC(N)=O)NC(=O)Cc2cccc3ccccc23)cc1[N+](=O)[O-] (centres undefined),51.2,n,n,n,n,n,n,n
Cc1cccc(C)c1NC(=O)COc1ccc2c(C)c(Cc3ccccc3)c(=O)oc2c1C,56.7,n,n,n,n,n,n,n
COC(=O)c1[nH]c2c(c1C)C(=O)CC(c1cccc(OC)c1)C2 (centres undefined),n,n,n,n,n,n,x,x
CN(C)C(=O)C[C@@H]1CC[C@@H](NC(=O)C2CCC2)[C@@H](CO)O1,x,x,x,x,n,n,x,x
COc1ccc(C2(C)NC(=O)N(CC(=O)Nc3ccc4[nH]c(=O)[nH]c4c3)C2=O)cc1 (centres undefined),n,n,n,n,n,n,x,x
COc1ccc2[nH]cc(CCNC(=O)Cc3c(F)cccc3Cl)c2c1,71.9,n,n,n,n,n,n,n
Cc1cc(C(=O)Nc2ccc3c(c2)CCC3)ccc1[N+](=O)[O-],77.7,n,n,n,n,n,n,n
CC(C)n1cc(/C=N/Nc2ccc(Cl)c(C(=O)O)c2)c2ccccc21,82,x,91,x,54,114,n,n
COc1ccc(-c2c(-c3cc(OC)cc(OC)c3)n(C)c3ccc(-c4ccc(OC)nc4)cc23)cc1,n,n,n,n,n,n,x,x
C=CCC[C@@H](Cc1ccc(F)cc1)C(=O)OC[C@@H](Cc1c[nH]c2ccccc12)NC(=O)[C@H](CC=C)CC(=O)N[C@H](CO)Cc1ccccc1,71,n,n,n,n,n,n,n
N=c1c(C(=O)NCCc2ccccc2)cc2c(=O)n3ccccc3nc2n1Cc1ccco1,n,n,n,n,n,n,x,x
CC(C)Cc1nnc(NC(=O)CC(C)c2ccccc2)s1 (centres undefined),n,n,n,n,n,n,x,x
CC(=O)c1cccc(NC(=O)c2cc(-c3ccco3)nc3ccccc23)c1,n,n,n,n,n,n,x,x
C/C(=N\NC(=O)c1ccccc1O)C1C(=O)c2ccccc2C1=O,n,n,n,n,n,n,x,x
Cc1ccc(/C=C2\SC(=S)N(CC3CCCO3)C2=O)o1 (centres undefined),n,n,n,n,n,n,x,x
